A short description of series [1]: Inhibition of Hepatitis C virus NS5B polymerase. Set-up: species or system Hepacivirus hominis. In a few lines:
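Nucleoside triphosphates tested in an NS5B polymerization assay on a heteromeric RNA template; IC50 given as mean of ≥3 experiments, SD within 20%.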

The test system of series [2] is Hepatitis C virus. In words: Antiviral activity against Hepatitis C virus genotype 1b infected in human HBI10A cells assessed as inhibition of viral replication in presence of 10% FBS. Format: functional, organism-based, Hepacivirus hominis. In a few lines: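 HBI10A hepatoma cells stably carrying a genotype 1b subgenomic bicistronic HCV replicon; EC50 measured in the presence of 10% fetal bovine serum; mean of ≥3 experiments, SD within 20%.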

Series [3] is described as follows: Oral bioavailability in Wistar Han rat at 1 mg/kg. Conditions: in vivo; call rule not given here. Format: ADME, organism-based. In a few lines:
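Pharmacokinetics in Wistar Han rats after 1 mg/Kg given intravenously and orally; parent nucleoside followed in plasma to derive clearance, volume of distribution and oral bioavailability (F).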

In series [4] the test system is Liver. In words: Drug uptake in Wistar Han rat liver assessed as nucleotide triphosphate level per gram of tissue at 20 mg/kg, iv measured after 3 hrs. The series is classed as ADME, organism-based. Set-up: dose 20 mg/kg, route intravenous. As to conditions: in vivo. In a few lines: (§1)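 Wistar Han rats given 20 mg/Kg intravenously; NTP in liver measured up to 12 h after dosing, at 3, 6 and 12 h (nmol/g); parent nucleoside measured in plasma, and liver NTP/plasma nucleoside ratio computed at each timepoint.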

Series [5] deals with Liver. Nature of the series: Drug uptake in Wistar Han rat liver assessed as nucleotide triphosphate level per gram of tissue at 20 mg/kg, iv measured after 6 hrs. The series is classed as ADME, organism-based. Set-up: dose 20 mg/kg, route intravenous. As to conditions: in vivo. In outline:
as §1

In series [6] the test system is Liver. In words: Drug uptake in Wistar Han rat liver assessed as nucleotide triphosphate level per gram of tissue at 20 mg/kg, iv measured after 12 hrs. The series is classed as ADME, organism-based. Further details: dose 20 mg/kg, route intravenous. Conditions: in vivo. In a few lines: as §1
Series [7] has as its system Nucleic Acid. In words: Ratio of drug level in nucleotide triphosphate level in liver to parent compound level in plasma in Wistar Han rat at 20 mg/kg, iv measured after 3 to 12 hrs. As to conditions: in vivo. Set-up: dose 20 mg/kg, route intravenous. Format: ADME, organism-based. In a few lines: as §1
The subject of series [8] is Liver. Nature of the series: Drug uptake in Wistar Han rat liver assessed as nucleotide triphosphate level per gram of tissue at 20 mg/kg, po measured after 12 hrs. Format: ADME, organism-based. Set-up: dose 20 mg/kg, route oral. As to conditions: in vivo. In a few lines:
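Wistar Han rats dosed orally at 20 mg/Kg; NTP in liver measured 12 h after dosing, in nmol/g.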

Series [9] is described as follows: Inhibition of human DNA polymerase alpha.
Series [10] can be described thus: Inhibition of human DNA polymerase beta.
A short description of series [11]: Inhibition of human DNA polymerase gamma.
A short description of series [12]: Prodrug activation in hamsters liver assessed as NTP formation at 10 mg/kg. The series is classed as organism-based. Set-up: dose 10 mg/kg. Conditions: cricetinae, in vivo. In a few lines:
(§2)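 Prodrug dosed at 10 mg/Kg in hamster; liver analysed for NTP and NMP species.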

Series [13] is described as follows: Prodrug activation in hamsters liver assessed as NMP formation at 10 mg/kg. Further details: dose 10 mg/kg. Conditions: cricetinae, in vivo. The series is classed as organism-based. In a few lines:
as §2

In general, IC50 refers to the concentration that inhibits the measured activity by half. Low readings indicate greater potency, high ones weaker potency. The compound `Cc1noc(-c2cn([C@@H]3O[C@H](COP(=O)(O)OP(=O)(O)OP(=O)(O)O)[C@@H](O)[C@@]3(C)O)c3ncnc(N)c23)n1` gave an IC50 in series [1] of 8.4 µM.

What is called EC50 is the concentration at which the effect is half-maximal. As usually defined, the bioavailability is dose-corrected exposure relative to a reference, in per cent. Low values mean little systemic uptake, high ones much systemic uptake. In the case of `C[C@@]1(O)[C@H](O)[C@@H](CO)O[C@H]1n1cc(-c2ncon2)c2c(N)ncnc21`, the EC50 in [2] is 1.9 µM. In [3], this compound showed a bioavailability of 14.7%. The Drug uptake worked out at 11.9 nmol/g in [4], 3.9 nmol/g in [5], 0.5 nmol/g in series [6] and 0.4 nmol/g in [8]. Further, the Ratio in series [7] is listed as 20.

`C[C@@]1(O)[C@H](O)[C@@H](CO)O[C@H]1n1ccc2c(N)ncnc21` [BETA-2'-C-METHYL-7-DEAZA-ADENOSINE]: in [2], the EC50 is 0.3 µM.

With `C[C@@]1(O)[C@H](O)[C@@H](COP(=O)(O)OP(=O)(O)OP(=O)(O)O)O[C@H]1n1cc(-c2cc[nH]n2)c2c(N)ncnc21`, the IC50 is 0.1 µM in [1], > 10 µM in [9], > 10 µM in [10] and > 10 µM in series [11].

`C[C@@]1(O)[C@H](O)[C@@H](CO)O[C@H]1n1cc(-c2cn[nH]c2)c2c(N)ncnc21`: the EC50 in [2] came out at 30 µM.

Compound `C[C@@]1(O)[C@H](O)[C@@H](COP(=O)(O)OP(=O)(O)OP(=O)(O)O)O[C@H]1n1cc(-c2ncco2)c2c(N)ncnc21` registered an IC50 in series [1] of 0.5 µM.

For `Cc1noc(-c2cn([C@@H]3O[C@H](CO)[C@@H](O)[C@@]3(C)O)c3ncnc(N)c23)n1`, the EC50 in series [2] was determined as 42 µM.

Consider `CCOC(=O)[C@@H](C)NP(=O)(OC[C@H]1O[C@@H](n2cc(-c3ccn[nH]3)c3c(N)ncnc32)[C@](C)(O)[C@@H]1O)Oc1ccccc1` (stereo partly drawn), for which the EC50 in series [2] came to 1.8 µM.

`C[C@@]1(O)[C@H](O)[C@@H](CO)O[C@H]1n1cc(-c2ncccn2)c2c(N)ncnc21`: the EC50 in series [2] was > 100 µM.

In the case of `C[C@@]1(F)[C@H](O)[C@@H](COP(=O)(O)OP(=O)(O)OP(=O)(O)O)O[C@H]1n1cc(-c2ncco2)c2c(N)ncnc21`, in [1], 0.3 µM corresponded to half-maximal inhibition (IC50).

With `C[C@@]1(O)[C@H](O)[C@@H](COP(=O)(O)OP(=O)(O)OP(=O)(O)O)O[C@H]1n1cc(-c2nnco2)c2c(N)ncnc21`, the half-inhibitory concentration (IC50) in [1] is > 95 µM.

For `C[C@@]1(O)[C@H](O)[C@@H](COP(=O)(O)OP(=O)(O)OP(=O)(O)O)O[C@H]1n1ccc2c(N)ncnc21`, the IC50 in series [1] came out at 0.1 µM.

Turning to `CCOC(=O)[C@@H](C)NP(=O)(OC[C@H]1O[C@@H](n2cc(-c3ccn[nH]3)c3c(N)ncnc32)[C@](C)(F)[C@@H]1O)Oc1ccccc1` (stereo partly drawn), the EC50 in series [2] is > 50 µM. Besides, the Drug metabolism result in series [12] is “Not Active”; in series [13], “Active”.

`Cn1cc(-c2cn([C@@H]3O[C@H](COP(=O)(O)OP(=O)(O)OP(=O)(O)O)[C@@H](O)[C@@]3(C)O)c3ncnc(N)c23)nn1` displayed an IC50 in series [1] of 8.4 µM. In other words, the single-digit micromolar range.

In [1], `C[C@@]1(O)[C@H](O)[C@@H](COP(=O)(O)OP(=O)(O)OP(=O)(O)O)O[C@H]1n1cc(-c2cn[nH]c2)c2c(N)ncnc21` registered an IC50 of 8.4 µM.

On to `C[C@@]1(O)[C@H](O)[C@@H](COP(=O)(O)OP(=O)(O)OP(=O)(O)O)O[C@H]1n1cc(-c2ncccn2)c2c(N)ncnc21`, for which, in series [1], the IC50 was found to be 12 µM.

For `C[C@@]1(F)[C@H](O)[C@@H](CO)O[C@H]1n1cc(-c2ccn[nH]2)c2c(N)ncnc21`, the EC50 in [2] is 35 µM.

Take `C[C@@]1(O)[C@H](O)[C@@H](CO)O[C@H]1n1cc(-c2ncco2)c2c(N)ncnc21`: the EC50 in series [2] was 7.8 µM.

In series [1], `C[C@@]1(F)[C@H](O)[C@@H](COP(=O)(O)OP(=O)(O)OP(=O)(O)O)O[C@H]1n1cc(-c2ncon2)c2c(N)ncnc21` had an IC50 of 0.4 µM.

For the compound `Cn1cc(-c2cn([C@@H]3O[C@H](CO)[C@@H](O)[C@@]3(C)O)c3ncnc(N)c23)nn1`, the concentration giving a half-maximal response (EC50) in series [2] came to 42 µM.

As for `C[C@@]1(F)[C@H](O)[C@@H](COP(=O)(O)OP(=O)(O)OP(=O)(O)O)O[C@H]1n1cc(-c2ccn[nH]2)c2c(N)ncnc21`, the IC50 in [1] is 0.07 µM; in [9] it was > 10 µM; in series [10] it was > 10 µM; in [11], > 10 µM.

As to `C[C@@]1(F)[C@H](O)[C@@H](CO)O[C@H]1n1cc(-c2ncco2)c2c(N)ncnc21`, the EC50 in series [2] was 37 µM.

For `C[C@@]1(O)[C@H](O)[C@@H](CO)O[C@H]1n1cc(-c2nnco2)c2c(N)ncnc21`, in series [2], the EC50 is 46 µM.

As to `C[C@@]1(F)[C@H](O)[C@@H](CO)O[C@H]1n1cc(-c2ncon2)c2c(N)ncnc21`, the EC50 in [2] was 41 µM.

In the case of `C[C@@]1(O)[C@H](O)[C@@H](COP(=O)(O)OP(=O)(O)OP(=O)(O)O)O[C@H]1n1cc(-c2ncon2)c2c(N)ncnc21`, the IC50 in series [1] is 0.5 µM; in series [9], > 10 µM; in series [10], > 10 µM; in series [11], > 10 µM.

With `C[C@@]1(O)[C@H](O)[C@@H](CO)O[C@H]1n1cc(-c2cc[nH]n2)c2c(N)ncnc21`, the EC50 in series [2] is > 100 µM.

The record behind these values is ChEMBL document CHEMBL2057165, “Synthesis and antiviral properties of novel 7-heterocyclic substituted 7-deaza-adenine nucleoside inhibitors of Hepatitis C NS5B polymerase” (Bioorg Med Chem, 2012).
